Assay results taken from ChEMBL document CHEMBL1240474, “Pharmacological evaluation and characterizations of newly synthesized 1,2,4-triazoles” (2010).
Converted amounts (≈) assume the structure as drawn.

Key:
Format in all cases: functional
Pseudomonas aeruginosa = assay: Antibacterial activity against Pseudomonas aeruginosa MTCC 2488 by broth microdilution method
Summary of the method: (§1)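 Serial dilutions in Mueller Hinton broth, drugs diluted in DMSO from a 2000 µg/ml stock, inoculum adjusted by turbidity to 10⁸ CFU/ml, ampicillin as reference. Primary screen at 500, 250 and 125 µg/ml; actives retested at 100 down to 1.5625 µg/ml. Incubated overnight at 37 °C.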

Aspergillus clavatus = assay: Antifungal activity against Aspergillus clavatus MTCC 1323 by broth microdilution method
Staphylococcus aureus = assay: Antibacterial activity against Staphylococcus aureus MTCC 96 by broth microdilution method; summary of the method: as §1
Escherichia coli = assay: Antibacterial activity against Escherichia coli MTCC 443 by broth microdilution method; summary of the method: as §1
Candida albicans = assay: Antifungal activity against Candida albicans MTCC 227 by broth microdilution method
Streptococcus pyogenes = assay: Antibacterial activity against Streptococcus pyogenes MTCC 442 by broth microdilution method; summary of the method: as §1
[1] = system: Mycobacterium tuberculosis; assay: Antimycobacterial activity against Mycobacterium tuberculosis H37Rv at MIC concentration after up to 28 days
[2] = system: Mycobacterium tuberculosis; assay: Antimycobacterial activity against Mycobacterium tuberculosis H37Rv after up to 28 days; details: 672 h
Summary of the method: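 Lowenstein-Jensen agar dilution against M. tuberculosis H37Rv. Compounds were made up as 2000 µg/ml DMSO stocks and added to liquid L.J. medium at primary levels of 1000, 500 and 250 µg/ml and secondary levels of 200–3.25 µg/ml. The medium was inspissated, held 24 h at 37 °C, then streaked with bacilli from saline suspension. Growth was read at 12, 22 and 28 days against drug-free controls. MIC was the lowest concentration giving no colonies or fewer than 20.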

Aspergillus niger = assay: Antifungal activity against Aspergillus niger MTCC 282 by broth microdilution method

| Compound | MIC (Pseudomonas aeruginosa) [µg/mL] | MIC (Aspergillus clavatus) [µg/mL] | MIC (Staphylococcus aureus) [µg/mL] | MIC (Escherichia coli) [µg/mL] | MIC (Candida albicans) [µg/mL] | MIC (Streptococcus pyogenes) [µg/mL] | inhibition (INH) [1] [%] | MIC [2] [µg/mL] | MIC (Aspergillus niger) [µg/mL] |
| --- | --- | --- | --- | --- | --- | --- | --- | --- | --- |
| Cc1ccc(-c2nnc(-c3cccnc3)n2Nc2nc3ccc(Cl)cc3s2)cc1 | 125 (≈ 298 µM) | 250 (≈ 597 µM) | 500 (≈ 1190 µM) | 250 (≈ 597 µM) | 500 (≈ 1190 µM) | 500 (≈ 1190 µM) | 99 | 100 (≈ 239 µM) | 500 (≈ 1190 µM) |
| NNc1nc2ccc(Cl)cc2s1 | 125 (≈ 626 µM) | 250 (≈ 1250 µM) | 500 (≈ 2500 µM) | 100 (≈ 501 µM) | 250 (≈ 1250 µM) | 500 (≈ 2500 µM) | 99 | 200 (≈ 1000 µM) | 200 (≈ 1000 µM) |
| COc1ccc2nc(NN)sc2c1 | 125 (≈ 640 µM) | 250 (≈ 1280 µM) | 200 (≈ 1020 µM) | 62.5 (≈ 320 µM) | 500 (≈ 2560 µM) | 250 (≈ 1280 µM) | 99 | 50 (≈ 256 µM) | 500 (≈ 2560 µM) |
| Cc1ccc(-c2nnc(-c3cccnc3)o2)cc1 | 100 (≈ 421 µM) | 500 (≈ 2110 µM) | 100 (≈ 421 µM) | 250 (≈ 1050 µM) | 1000 (≈ 4210 µM) | 250 (≈ 1050 µM) | 98 | 500 (≈ 2110 µM) | 500 (≈ 2110 µM) |
| Cc1ccc(-c2nnc(-c3cccnc3)n2Nc2nc3c(Cl)cccc3s2)cc1 | 500 (≈ 1190 µM) | 1000 (≈ 2390 µM) | 250 (≈ 597 µM) | 125 (≈ 298 µM) | 500 (≈ 1190 µM) | 500 (≈ 1190 µM) | 99 | 25 (≈ 59.7 µM) | > 1000 |
| COC1=CC(=O)C[C@@H](C)[C@]12Oc1c(Cl)c(OC)cc(OC)c1C2=O [GRISEOFULVIN] |  | 100 (≈ 283 µM) |  |  | 500 (≈ 1420 µM) |  |  |  | 100 (≈ 283 µM) |
| Cc1ccc2nc(NN)sc2c1 | 500 (≈ 2790 µM) | > 1000 | 250 (≈ 1390 µM) | 100 (≈ 558 µM) | 250 (≈ 1390 µM) | 250 (≈ 1390 µM) | 98 | 1000 (≈ 5580 µM) | 1000 (≈ 5580 µM) |
| NNc1nc2ccc([N+](=O)[O-])cc2s1 | 250 (≈ 1190 µM) | 1000 (≈ 4760 µM) | 500 (≈ 2380 µM) | 250 (≈ 1190 µM) | 500 (≈ 2380 µM) | 500 (≈ 2380 µM) | 99 | 250 (≈ 1190 µM) | 500 (≈ 2380 µM) |
| Cc1ccc(-c2nnc(-c3cccnc3)n2Nc2nc3c(C)cccc3s2)cc1 | 500 (≈ 1250 µM) | 200 (≈ 502 µM) | 500 (≈ 1250 µM) | 250 (≈ 627 µM) | 100 (≈ 251 µM) | 250 (≈ 627 µM) | 98 | 500 (≈ 1250 µM) | 250 (≈ 627 µM) |
| NNc1nc2cc(Cl)c(Cl)cc2s1 | 125 (≈ 534 µM) | 1000 (≈ 4270 µM) | 250 (≈ 1070 µM) | 100 (≈ 427 µM) | 500 (≈ 2140 µM) | 500 (≈ 2140 µM) | 99 | 250 (≈ 1070 µM) | 500 (≈ 2140 µM) |
| CC1(C)S[C@@H]2[C@H](NC(=O)[C@H](N)c3ccccc3)C(=O)N2[C@H]1C(=O)O [AMPICILLIN] | 100 (≈ 286 µM) |  | 250 (≈ 715 µM) | 100 (≈ 286 µM) |  | 100 (≈ 286 µM) |  |  |  |
| Cc1ccc(-c2nnc(-c3cccnc3)n2Nc2nc3ccc(F)cc3s2)cc1 | 250 (≈ 621 µM) | 250 (≈ 621 µM) | 125 (≈ 311 µM) | 250 (≈ 621 µM) | 500 (≈ 1240 µM) | 100 (≈ 248 µM) | 98 | 200 (≈ 497 µM) | 500 (≈ 1240 µM) |
| Cc1ccc(-c2nnc(-c3cccnc3)n2Nc2nc3ccc(Br)cc3s2)cc1 | 100 (≈ 216 µM) | 1000 (≈ 2160 µM) | 125 (≈ 270 µM) | 100 (≈ 216 µM) | 1000 (≈ 2160 µM) | 125 (≈ 270 µM) | 99 | 50 (≈ 108 µM) | 500 (≈ 1080 µM) |
| NNc1nc2ccc(Br)cc2s1 | 500 (≈ 2050 µM) | 500 (≈ 2050 µM) | 250 (≈ 1020 µM) | 500 (≈ 2050 µM) | 500 (≈ 2050 µM) | 500 (≈ 2050 µM) | 97 | 500 (≈ 2050 µM) | 500 (≈ 2050 µM) |
| Cc1ccc(-c2nnc(-c3cccnc3)n2Nc2nc3ccc([N+](=O)[O-])cc3s2)cc1 | 200 (≈ 466 µM) | 500 (≈ 1160 µM) | 250 (≈ 582 µM) | 100 (≈ 233 µM) | 500 (≈ 1160 µM) | 125 (≈ 291 µM) | 98 | 200 (≈ 466 µM) | 500 (≈ 1160 µM) |
| Cc1ccc(-c2nnc(-c3cccnc3)n2Nc2nc3ccc(C)cc3s2)cc1 | 250 (≈ 627 µM) | > 1000 | 100 (≈ 251 µM) | 125 (≈ 314 µM) | 500 (≈ 1250 µM) | 100 (≈ 251 µM) | 99 | 50 (≈ 125 µM) | 1000 (≈ 2510 µM) |
| Cc1ccc(-c2nnc(-c3cccnc3)n2Nc2nc3c([N+](=O)[O-])cccc3s2)cc1 | 25 (≈ 58.2 µM) | 500 (≈ 1160 µM) | 500 (≈ 1160 µM) | 12.5 (≈ 29.1 µM) | 1000 (≈ 2330 µM) | 250 (≈ 582 µM) | 99 | 50 (≈ 116 µM) | 500 (≈ 1160 µM) |
| NNc1nc2c(Cl)cccc2s1 | 250 (≈ 1250 µM) | 500 (≈ 2500 µM) | 500 (≈ 2500 µM) | 250 (≈ 1250 µM) | 1000 (≈ 5010 µM) | 500 (≈ 2500 µM) | 99 | 100 (≈ 501 µM) | 500 (≈ 2500 µM) |
| COc1ccc2nc(Nn3c(-c4ccc(C)cc4)nnc3-c3cccnc3)sc2c1 | 125 (≈ 302 µM) | 1000 (≈ 2410 µM) | 250 (≈ 603 µM) | 250 (≈ 603 µM) | 250 (≈ 603 µM) | 250 (≈ 603 µM) | 99 | 62.5 (≈ 151 µM) | 500 (≈ 1210 µM) |
| CO[C@H]1/C=C/O[C@@]2(C)Oc3c(C)c(O)c4c(O)c(c(/C=N/N5CCN(C)CC5)c(O)c4c3C2=O)NC(=O)/C(C)=C\C=C\[C@H](C)[C@H](O)[C@@H](C)[C@@H](O)[C@@H](C)[C@H](OC(C)=O)[C@@H]1C [RIFAMPIN] |  |  |  |  |  |  | 98 | 40 (≈ 48.6 µM) |  |
| Cc1ccc(-c2nnc(-c3cccnc3)n2Nc2nc3cc(Cl)c(Cl)cc3s2)cc1 | 500 (≈ 1100 µM) | 250 (≈ 551 µM) | 250 (≈ 551 µM) | 100 (≈ 221 µM) | 200 (≈ 441 µM) | 500 (≈ 1100 µM) | 99 | 100 (≈ 221 µM) | 500 (≈ 1100 µM) |
| NNc1nc2ccc(F)cc2s1 | 250 (≈ 1360 µM) | > 1000 | 500 (≈ 2730 µM) | 250 (≈ 1360 µM) | 250 (≈ 1360 µM) | 250 (≈ 1360 µM) | 98 | 250 (≈ 1360 µM) | > 1000 |
| Cc1cccc2sc(NN)nc12 | 250 (≈ 1390 µM) | 200 (≈ 1120 µM) | 500 (≈ 2790 µM) | 250 (≈ 1390 µM) | 500 (≈ 2790 µM) | 500 (≈ 2790 µM) | 98 | 500 (≈ 2790 µM) | 250 (≈ 1390 µM) |
| NNc1nc2c([N+](=O)[O-])cccc2s1 | 250 (≈ 1190 µM) | 200 (≈ 951 µM) | 500 (≈ 2380 µM) | 500 (≈ 2380 µM) | 200 (≈ 951 µM) | 250 (≈ 1190 µM) | 98 | 500 (≈ 2380 µM) | 250 (≈ 1190 µM) |
